In the library only some 4.6% were active in any assay of this set; here they are far more common.
TAAR1 agonist – agonists of human TAAR1; Q96RJ0; CHO RD-HGA16 TAAR1, Fluo-8 calcium fluorescence; vehicle wells 0%, saturating PEA agonist 100%; activation, % at 3 µM; 0.99% of 360,000 active; AID 624467;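 active = activation above the mean activation of all test compounds in the run plus 3 SD, cut at about 38% in these data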
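Benchmarks: low control DMSO, high control PEA (EC100); System: CHO RD-HGA16 cells carrying human TAAR1 plus Gα16; Detection: Fluo-8 fluorescence, 5 s baseline then 140 s kinetic read; Schedule: 17-24 h plating, Fluo-8 75 min 37 °C, 30 min RT; Read-out basis: % activation from peak over basal fluorescence ratio, DMSO-to-PEA scaled.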
GPR7 antag – antagonists of human GPR7 (neuropeptides B/W receptor 1) | AID 1861 | 1.1% of 290,000 active | inhibition, % at 4.4 µM | GPR7-expressing cells, fluorescence antagonist assay | P48145; in the data active = inhibition above about 16%, passing the limit was not always enough;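 also: cells stimulated with the agonist NPW; 0% = agonist with vehicle and 100% = vehicle without agonist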
Target sequence (P48145 whole entry, looked up): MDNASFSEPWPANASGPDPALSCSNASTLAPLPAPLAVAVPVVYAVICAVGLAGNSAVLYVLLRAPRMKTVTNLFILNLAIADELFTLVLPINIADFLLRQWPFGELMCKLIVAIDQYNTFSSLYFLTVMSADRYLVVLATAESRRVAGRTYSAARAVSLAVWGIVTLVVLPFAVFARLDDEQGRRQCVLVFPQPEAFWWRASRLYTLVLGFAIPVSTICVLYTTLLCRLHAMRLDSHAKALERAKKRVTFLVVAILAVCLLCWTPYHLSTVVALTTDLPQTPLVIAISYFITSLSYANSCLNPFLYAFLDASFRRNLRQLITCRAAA
OX1R antag-1 – antagonists of human orexin 1 receptor (OX1R); OX1R-expressing cells, FRET antagonist read-out; inhibition, % at 6.6 µM; O43613; 1.8% of 330,000 active; in the data active = inhibition mostly above about 38%, no sharp cut-off; inactive = mostly below about 40%;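 also: 0% = agonist challenge alone and 100% = reference antagonist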
TAAR1 antagonist – antagonists of human TAAR1 | Q96RJ0 | CHO RD-HGA16 TAAR1, Fluo-8 calcium fluorescence, antagonist | inhibition, % at 3 µM | 1.5% of 360,000 active | AID 624466;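 active = inhibition above a per-plate cutoff, the mean inhibition of test compounds on that plate plus 3 SD, cut at about 49% in these data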;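 also: 0% = DMSO plus EC80 beta-PEA response and 100% = DMSO alone without agonist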
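Test system – hTAAR1-expressing CHO RD-HGA16 cells, Gα16-coupled · Reagent – β-PEA at EC80 concentration, post-compound challenge · Compound dosing – 3 µM, single point · Timing – 140 s kinetic read after compound, 140 s after agonist · Detection – Fluo-8 intracellular calcium dye fluorescence, real-time kinetic reads · Control set – DMSO and EC80 PEA controls · Repeats – n of 1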
CHO parental Ca – counter-screen: ATP calcium response change in parental CHO cells. parental CHO-K1, ATP-induced calcium, Fluo-8 fluorescence. inhibition, % at 5.6 µM. 0.63% of 330,000 active;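 active = inhibition above that plate's mean sample inhibition plus 3 SD, cut at about 26% in these data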;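 also: 0% = ATP-challenged DMSO wells and 100% = DMSO wells without ATP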
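Test system: untransfected parental CHO cell line. Compound: one dose, 5.6 µM nominal. Detection: intracellular calcium via Fluo-8 no-wash fluorescent dye. Measure: % inhibition. Benchmarks: ATP-challenged DMSO wells low, unchallenged DMSO wells high.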
OX1R antag-2 – human HCRTR1 antagonism | 0.43% of 330,000 active | inhibition, % at 5 µM | CHO/OX1R cells, Fluo-8 calcium fluorescence, orexin A;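 active = inhibition above its plate's threshold, mean inhibition of all tested compounds on the plate plus 3 SD, cut at about 37% in these data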;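 also: 0% = orexin A challenge wells and 100% = SB-334867-A antagonist wells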
TAAR1 nonsel count – nonselective antagonist in TAAR1 antagonist counter-screen | shares compounds with TAAR1 antagonist | counterscreen cell line, calcium fluorescence, antagonist mode | inhibition, % at 3 µM | 77% of 2,400 active | AID 651780; in the data active = inhibition above about 22%;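 also: CHO-Ga16 host cells stimulated with ATP at an EC80 level; 0% = agonist EC80 plus vehicle and 100% = vehicle without agonist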
TAAR1 ant conf – human TAAR1 antagonism, confirmed | shares compounds with TAAR1 antagonist | TAAR1-expressing cells, fluorescence antagonist read-out | inhibition, % at 3 µM | 40% of 2,400 active; in the data active = inhibition above about 49%;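 also: CHO-Ga16 host cells challenged with agonist PEA near its EC80; 0% = agonist at EC80 plus vehicle and 100% = vehicle with no agonist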
Ga16 ag counter-1 – counter-screen for TAAR1 antagonists: nonselective Ga16 agonists; shares compounds with TAAR1 antagonist; Ga16-expressing cells, calcium fluorescence, agonist counterscreen; activation, % at 3 µM; 18% of 2,400 active; in the data active = activation above about 12%;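 also: 0% = vehicle wells and 100% = saturating stimulus response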
TAAR1 ag counter – TAAR1 agonism, antagonist counter-screen. activation, % at 3 µM. shares compounds with TAAR1 antagonist. 2% of 2,400 active. hTAAR1 cell line, fluorescence activation, agonist mode; in the data active = activation above about 37%;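 also: CHO cells stably expressing TAAR1 with calcium dye readout; 0% = DMSO vehicle and 100% = full agonist response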
TAAR1 ag confirm – confirmation of human TAAR1 agonists. shares compounds with TAAR1 agonist. CHO RD-HGA16 TAAR1, Fluo-8 calcium fluorescence; scaled: DMSO 0%, maximal phenethylamine 100%. activation, % at 3 µM. 82% of 2,400 active. AID 651783;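 active = activation above a cutoff set at the run's mean compound activation plus 3 SD, cut at about 39% in these data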
Ga16 ag counter-2 – nonselective agonism, TAAR1 counter-screen; shares compounds with TAAR1 agonist; CHO-Ga16 parental, Fluo-8 calcium fluorescence; normalized to maximal ATP response, DMSO zero; activation, % at 3 µM; 50% of 2,400 active; AID 651787;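 active = activation above the run cutoff, the mean activation over all tested wells plus 3 SD, cut at about 12% in these data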;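 also: 0% = DMSO wells and 100% = maximal ATP response on the peak over basal ratio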
TAAR1 desensitize – counter-screen for human TAAR1 agonists: agonists that desensitize TAAR1; shares compounds with TAAR1 agonist; CHO RD-HGA16 hTAAR1, Fluo-8 calcium, beta-PEA response inhibition; inhibition, % at 3 µM; 46% of 2,400 active;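 active = inhibition above the run cutoff, the mean inhibition of all test compounds plus 3 SD, cut at about 49% in these data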;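 also: beta-PEA stimulus applied at its EC80; loss of beta-PEA calcium signal after compound pretreatment read as receptor desensitization; 0% = DMSO with beta-PEA at EC80 and 100% = DMSO alone without agonist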
Ga16 antag count – nonselective Ga16 antagonist in TAAR1 agonist counter-screen. shares compounds with TAAR1 agonist. CHO-Ga16 ATP-induced calcium, Fluo-8 fluorescence. inhibition, % at 3 µM. 39% of 2,400 active;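 active = inhibition above the plate's mean compound inhibition plus 3 SD, computed per plate, cut at about 22% in these data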;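 also: 0% = EC80 ATP with DMSO and 100% = DMSO wells without ATP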
Numbers without * were called inactive; / = not tested or not shown; + = active, no number.

SMILES	TAAR1 agonist	GPR7 antag	OX1R antag-1	TAAR1 antagonist	CHO parental Ca	OX1R antag-2	TAAR1 ag confirm	Ga16 ag counter-2	TAAR1 desensitize	Ga16 antag count	others
Cc1ccc(OCC(=O)Nc2cccc(C)n2)c(C)c1	7	-9	12	0	-14	-96	/	/	/	/
Cc1ccc(C)c(NS(=O)(=O)c2ccc(NC(=O)CSc3ccc(Cl)cc3)cc2)c1	17	2	-2	-9	-6	-13	/	/	/	/
Cc1ccc(S(=O)(=O)NC(CC(C)C)C(=O)Oc2ccc3c4c(c(=O)oc3c2)CCC4)cc1 (centres undefined)	10	-2	15	67*	-22	-18	/	/	/	/	TAAR1 nonsel count=26*;TAAR1 ant conf=45;Ga16 ag counter-1=6;TAAR1 ag counter=4
OC(Cn1ccnc1)c1ccc(Cl)cc1Cl (centres undefined)	9	-3	-7	0	0	-7	/	/	/	/
COCOCCn1cc(CN2CCS(=O)(=O)N(Cc3ccc(-c4cccc(N(C)C)c4)cc3)C(C(C)C)C2=O)nn1 (centres undefined)	2	/	/	9	/	/	/	/	/	/
CC1=CC(C)(C)N2C(=O)C3(SCC(=O)N3c3ccc(F)cc3)c3cc(C)cc1c32 (centres undefined)	54*	11	7	34	12	-11	39*	25*	27	28*
COCCN1CCn2c(nc3cc(NC(=O)Cn4nc(C)c5ccccc5c4=O)ccc32)C1	0	-4	3	-7	-4	-16	/	/	/	/
Nc1nc(/C=C/c2ccc(F)cc2)nc(-c2ccccc2O)n1	-1	-4	32	27	-20	-19	/	/	/	/
CCOC(=O)c1cc([N+](=O)[O-])cc([N+](=O)[O-])c1Sc1ncnc2nc[nH]c12	-3	/	/	-28	/	/	/	/	/	/
COC(=O)C1=C(C)N(Cc2cccc(C(F)(F)F)c2)C(=NCC2CC2)NC1c1cccc(F)c1 (centres undefined)	131*	/	/	97*	/	/	104*	70*	92*	81*
Clc1ccc(CONc2ncnc3nonc23)c(Cl)c1	17	-9	18	23	11	-1	/	/	/	/
Cc1ccc2nc(-c3ccccc3)cc(C(=O)N3CCc4ccccc4C3)c2c1	72*	-4	6	17	-7	-26	68*	2	25	20
Cc1ccc(N2CN(CCc3ccccc3)CNC2=S)cc1	73*	-12	1	60*	-21	-15	90*	0	81*	8
COc1ccc(CNC(=O)N2CCc3ccccc3C2)cc1Cl	3	15	12	-2	-28	-28	/	/	/	/
CCCOc1ccc(-c2c(C(=O)N/N=C/c3ccncc3)nnn2-c2nonc2N)cc1	47*	2	14	18	-22	-22	30	12*	24	20
COCCCNC(=O)C[C@@H]1C[C@@]2(C(=O)OC)CCCCC=C2N(Cc2ccc3c(c2)OCO3)C1=O	5	/	/	14	/	/	/	/	/	/

Screening data deposited in PubChem by The Scripps Research Institute Molecular Screening Center.
